# Published values of several laboratories.
# Lines come from different studies, so protocols differ.
# FLT3 autoinhibited: Receptor-type tyrosine-protein kinase FLT3, autoinhibited (FLT3, Homo sapiens, UniProt P36888)
# FLT3 R834Q: Receptor-type tyrosine-protein kinase FLT3 (FLT3, Homo sapiens, UniProt P36888, R834Q)
# FLT3 N841I: Receptor-type tyrosine-protein kinase FLT3 (FLT3, Homo sapiens, UniProt P36888, N841I)
# FLT3 D835V: Receptor-type tyrosine-protein kinase FLT3 (FLT3, Homo sapiens, UniProt P36888, D835V)
# FLT3 ITD: Receptor-type tyrosine-protein kinase FLT3 (FLT3, Homo sapiens, UniProt P36888, ITD)
# FLT3 D835H: Receptor-type tyrosine-protein kinase FLT3 (FLT3, Homo sapiens, UniProt P36888, D835H)
# FLT3 D835Y: Receptor-type tyrosine-protein kinase FLT3 (FLT3, Homo sapiens, UniProt P36888, D835Y)
# FLT3 K663Q: Receptor-type tyrosine-protein kinase FLT3 (FLT3, Homo sapiens, UniProt P36888, K663Q)
SMILES,target,observed,method,tested at,remaining binding [%]
Nc1ncc2c(n1)-c1c([nH]c3ccc(C#CC4CC4)cc13)CCCC2,FLT3 autoinhibited,binding,competition with immobilised ligand,1 µM,82
O=c1nc(-c2ccccn2)sc2ccccc12,FLT3 R834Q,binding,competition with immobilised ligand,1 µM,100
COc1ncc2cc3ccccc3nc2c1C#N,FLT3 N841I,cell-free assay,competition with immobilised ligand,5 µM,100
O=C(c1ccc(Nc2ncc(Cl)c(-c3ccc(Cl)s3)n2)cc1)N1CCC(N2CCCC2)CC1,FLT3 autoinhibited,binding,competition with immobilised ligand,1 µM,1.8
CNC(=O)[C@@H]1CC[C@@H](n2c(-c3ccc4cnccc4c3)nc3ccc(C(=O)NCc4cccc(C(N)=O)c4)cc32)C1,FLT3 autoinhibited,binding,competition with immobilised ligand,1 µM,91
CCN1CCN(Cc2ccc(C(=O)Nc3ccc(C)c(Oc4ccc5c(c4)CC(=O)N5)c3)cc2C(F)(F)F)CC1,"Receptor-type tyrosine-protein kinase FLT3 (FLT3, Homo sapiens, UniProt P36888)",binding,competition with immobilised ligand,1 µM,41
C=CC(=O)N1CCC(C(=O)NCC(=O)N2CCN(c3nc(-c4cnc(N)nc4C(F)F)nc(N4CCOCC4)n3)CC2)CC1,FLT3 R834Q,binding,competition with immobilised ligand,1 µM,84
Cc1cnc(Nc2ccc(C(=O)N3CCC(N4CCCC4)CC3)cc2)nc1-c1cc2ccccc2s1,FLT3 D835V,binding,competition with immobilised ligand,1 µM,0.6
c1ccc(N2CCN(Cc3nc4ccccc4[nH]3)CC2)nc1,FLT3 ITD,binding,competition with immobilised ligand,1 µM,100
CN(CCCC(F)(F)F)c1nccc(-c2cnn3ncccc23)n1,FLT3 autoinhibited,binding,,1 µM,100
COc1cnc(Nc2cccc(S(N)(=O)=O)c2)nc1N1CCN(c2ccccc2)C(=O)C1,FLT3 R834Q,binding,competition with immobilised ligand,1 µM,77
C[C@H]1CCN(c2nccc(-c3cnn4ncccc34)n2)C1,FLT3 autoinhibited,binding,,1 µM,72
O=C(NCCCN1CCOCC1)c1ccc(Nc2ncc(Cl)c(-c3ccc(Cl)s3)n2)cc1,FLT3 R834Q,binding,competition with immobilised ligand,1 µM,7.4
Cn1nc(C(=O)NCc2ccc(C(=O)O)cc2)cc1-c1ccc2[nH]ccc2c1,FLT3 N841I,cell-free assay,competition with immobilised ligand,0.1 µM,100
N[C@H]1CCN(c2nccc(-c3cnn4ncccc34)n2)C1,FLT3 D835H,binding,,1 µM,92
O=C(NCCCN1CCOCC1)c1ccc(Nc2nccc(-c3cc4ccccc4s3)n2)cc1,FLT3 ITD,binding,competition with immobilised ligand,1 µM,50
C[C@H](c1ccnc(Nc2nc3ccc(-c4cc(N(C)C)ncn4)cc3[nH]2)c1)N1CCN(C(=O)CC(F)(F)F)CC1,"Receptor-type tyrosine-protein kinase FLT3 (FLT3, Homo sapiens, UniProt P36888, F691L/ITD)",cell-free assay,competition with immobilised ligand,0.1 µM,42
Cc1cnn2ncc(-c3ccnc(N(C)C)n3)c2c1,FLT3 D835V,binding,,1 µM,66
O=C(NCc1ncc(C(F)(F)F)cc1Cl)c1ccc2c(c1)C1(CCS(=O)(=O)CC1)[C@H](C1CC1)N2S(=O)(=O)c1ccc(F)cc1,FLT3 D835H,cell-free assay,competition with immobilised ligand,1 µM,92
C[C@@H](c1ccc(-n2cnc3c(N)ncnc32)cc1)N1CCc2nn(C)c(Cc3ccccc3)c2C1=O,FLT3 D835V,binding,competition with immobilised ligand,0.1 µM,87
c1cncc(-c2cccc(Nc3nccc(NC4CCCCC4)n3)c2)c1,FLT3 D835V,binding,competition with immobilised ligand,10 µM,0
COc1cnc(Nc2cccc(S(N)(=O)=O)c2)nc1N1CCN(c2ccccc2)CC1,FLT3 D835H,binding,competition with immobilised ligand,1 µM,94
CN(C)c1ncc(F)c(-c2cnn3ncccc23)n1,FLT3 N841I,binding,,1 µM,75
O=C(Nc1c[nH]nc1C(=O)NC1CCNCC1)c1cc(F)cc(F)c1,FLT3 D835V,binding,competition with immobilised ligand,1 µM,100
O=C1NC(c2ccccn2)Sc2ccccc21 (centres unmarked),FLT3 D835Y,cell-free assay,competition with immobilised ligand,1 µM,86
CN(C)c1nccc(-c2cnn3ncccc23)n1,FLT3 K663Q,binding,,1 µM,100
C[C@@H]1CN(c2cc(-c3n[nH]c4ccc(OC5(C)CC5)cc34)ncn2)C[C@H](C)O1,FLT3 K663Q,cell-free assay,competition with immobilised ligand,0.1 µM,100
O=C(c1ccc(Nc2ncc(Cl)c(-c3cc4ccccc4s3)n2)cc1)N1CCC(N2CCCC2)CC1,FLT3 K663Q,binding,competition with immobilised ligand,1 µM,3.4
O=C(NCC1CCOCC1)c1n[nH]cc1NC(=O)c1c(F)cccc1F,FLT3 K663Q,binding,competition with immobilised ligand,1 µM,91
c1cnn2ncc(-c3ccnc(N4CCC45COC5)n3)c2c1,FLT3 autoinhibited,binding,,1 µM,58
CCS(=O)(=O)c1cc2cc(C[C@@](O)(CC(C)(C)c3ccc(F)cc3C(N)=O)C(F)(F)F)[nH]c2cn1,FLT3 D835Y,cell-free assay,competition with immobilised ligand,1 µM,99
O=C(c1ccc(Nc2nccc(-c3cc4ccccc4s3)n2)cc1)N1CCC(N2CCCC2)CC1,FLT3 autoinhibited,binding,competition with immobilised ligand,1 µM,64
